Source: ChEMBL document CHEMBL1671677, “Role of AbeS, a novel efflux pump of the SMR family of transporters, in resistance to antimicrobial agents in Acinetobacter baumannii” (2009)
≈ marks a conversion by molar mass, not a printed value. Calls of active or inactive are those of the source.

What was measured:
Escherichia coli [1] = experiment: Ratio of MIC for Escherichia coli KAM32 harboring recombinant plasmid pVBS1 encoding Acinetobacter baumannii abeS gene to MIC for Escherichia coli KAM32 harboring plasmid pUC18
Acinetobacter baumannii [2] = experiment: Ratio of MIC for Acinetobacter baumannii AC0037 to MIC for abeS-deficient Acinetobacter baumannii AC0037; type: functional
Procedure, shortened: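 MICs were determined by broth dilution and interpreted per CLSI criteria for the parental A. baumannii AC0037 and its abeS null mutant. The mutant was made by electroporating a plasmid carrying abeS disrupted by a kanamycin-resistance cassette, for double homologous recombination, and selected on 50 μg/ml kanamycin plus 80 μg/ml ticarcillin. The ratio is the parental MIC over the mutant MIC.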

Escherichia coli [3] = experiment: Antibacterial activity against Escherichia coli KAM32 harboring recombinant plasmid pVBS1 encoding Acinetobacter baumannii abeS gene by CLSI broth microdilution method in presence of 25 ug/ml efflux pump inhibitor CCCP; type: functional
Escherichia coli [4] = experiment: Antibacterial activity against Escherichia coli KAM32 harboring plasmid pUC18 by CLSI broth microdilution method in presence of 25 ug/ml efflux pump inhibitor CCCP; type: functional
Acinetobacter baumannii [5] = experiment: Antibacterial activity against Acinetobacter baumannii AC0037 by CLSI broth microdilution method; type: functional
Acinetobacter baumannii [6] = experiment: Antibacterial activity against abeS sigma abeS-deficient Acinetobacter baumannii AC0037 by CLSI broth microdilution method; type: functional
Escherichia coli [7] = experiment: Antibacterial activity against Escherichia coli KAM32 harboring plasmid pUC18 by CLSI broth microdilution method; type: functional
Escherichia coli [8] = experiment: Antibacterial activity against Escherichia coli KAM32 harboring recombinant plasmid pVBS1 encoding Acinetobacter baumannii abeS gene by CLSI broth microdilution method; type: functional
Acinetobacter baumannii [9] = experiment: Antibacterial activity against abeS-deficient Acinetobacter baumannii AC0037 by CLSI broth microdilution method; type: functional
[10] = molecular target: T1, QacEdelta1 SMR family efflux pump (Acinetobacter baumannii) (UniProt Q2FD83); experiment: Inhibition of Acinetobacter baumannii abeS expressed in Escherichia coli KAM32 assessed as decrease in increase in bromide accumulation
T1 sequence (whole entry): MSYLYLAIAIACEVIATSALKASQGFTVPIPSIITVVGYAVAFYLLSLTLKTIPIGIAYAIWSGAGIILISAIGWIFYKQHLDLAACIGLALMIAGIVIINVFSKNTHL
Procedure, shortened: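 EtBr accumulation in E. coli KAM32 (lacks AcrAB, YdhE) carrying pUC18 or pVBS1 (abeS). CCCP, a proton motive force uncoupler, added to 25 μg/ml final after 20 min with substrate. Cells lysed; supernatant fluorescence read at excitation 530 nm, emission 600 nm. Relative fluorescence taken as accumulated EtBr. Mean plus SD of three independent experiments.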

Structure (SMILES) | Ratio (Escherichia coli [1]) | Ratio (Acinetobacter baumannii [2]) | MIC (Escherichia coli [3]) | MIC (Escherichia coli [4]) | MIC (Acinetobacter baumannii [5]) | MIC (Acinetobacter baumannii [6]) | MIC (Escherichia coli [7]) | MIC (Escherichia coli [8]) | MIC (Acinetobacter baumannii [9]) | Activity (Acinetobacter baumannii [9]) | inhibition [10]
CCn1cc(C(=O)O)c(=O)c2cc(F)c(N3CCNCC3)cc21 [NORFLOXACIN] | 2 | 2 | 0.001 µg/mL | 0.001 µg/mL | 512 µg/mL (≈ 1600 µM) | > 128 µg/mL | 0.06 µg/mL (≈ 0.188 µM) | 0.12 µg/mL | 256 µg/mL (≈ 802 µM) |  | 
CO[C@H]1/C=C/O[C@@]2(C)Oc3c(C)c(O)c4c(O)c(c(/C=N/N5CCN(C)CC5)c(O)c4c3C2=O)NC(=O)/C(C)=C\C=C\[C@H](C)[C@H](O)[C@@H](C)[C@@H](O)[C@@H](C)[C@H](OC(C)=O)[C@@H]1C [RIFAMPIN] |  |  |  |  | 2 µg/mL (≈ 2.43 µM) | 2 µg/mL (≈ 2.43 µM) |  |  | 2 µg/mL (≈ 2.43 µM) |  | 
CN(C)c1ccc2cc3ccc(N(C)C)cc3nc2c1 [ACRIDINE ORANGE] | 5 | 4 |  |  | 200 µg/mL (≈ 754 µM) | 125 µg/mL (≈ 471 µM) | 16 µg/mL (≈ 60.3 µM) | 80 µg/mL | 50 µg/mL (≈ 188 µM) |  | 
C[C@@H](O)[C@H]1C(=O)N2C(C(=O)O)=C(S[C@@H]3CN[C@H](C(=O)N(C)C)C3)[C@H](C)[C@H]12 |  |  |  |  |  |  |  |  |  | inactive | 
NCC[C@H](O)C(=O)N[C@@H]1C[C@H](N)[C@@H](O[C@H]2O[C@H](CN)[C@@H](O)[C@H](O)[C@H]2O)[C@H](O)[C@H]1O[C@H]1O[C@H](CO)[C@@H](O)[C@H](N)[C@H]1O [AMIKACIN] | 2 | 1 | 0.15 µg/mL | 0.15 µg/mL | 256 µg/mL (≈ 437 µM) | 256 µg/mL (≈ 437 µM) | 1 µg/mL (≈ 1.71 µM) | 2 µg/mL | 256 µg/mL (≈ 437 µM) |  | 
[Cl-].c1ccc([P+](c2ccccc2)(c2ccccc2)c2ccccc2)cc1 [TETRAPHENYLPHOSPHONIUM CHLORIDE] | 2 | 5 | 0.25 µg/mL | 0.25 µg/mL | 1500 µg/mL | > 500 µg/mL | 8 µg/mL | 16 µg/mL | 300 µg/mL |  | 
N=C(N)c1ccc(-c2cc3ccc(C(=N)N)cc3[nH]2)cc1 [DAPI] | 4 | 4 |  |  | 2 µg/mL (≈ 7.21 µM) | 2 µg/mL (≈ 7.21 µM) | 0.5 µg/mL (≈ 1.8 µM) | 2 µg/mL | 0.5 µg/mL (≈ 1.8 µM) |  | 
N#CC(C#N)=NNc1cccc(Cl)c1 |  |  |  |  |  |  |  |  |  |  | Active
O=C(N[C@H](CO)[C@H](O)c1ccc([N+](=O)[O-])cc1)C(Cl)Cl [CHLORAMPHENICOL] | 1 | 4 |  |  | 256 µg/mL (≈ 792 µM) | 128 µg/mL (≈ 396 µM) | 0.2 µg/mL (≈ 0.619 µM) | 0.2 µg/mL | 64 µg/mL (≈ 198 µM) |  | 
N=C(NCCCCCCNC(=N)NC(=N)Nc1ccc(Cl)cc1)NC(=N)Nc1ccc(Cl)cc1 [CHLORHEXIDINE] | 2 | 2 |  |  | 32 µg/mL (≈ 63.3 µM) | 32 µg/mL (≈ 63.3 µM) | 2 µg/mL (≈ 3.96 µM) | 4 µg/mL | 16 µg/mL (≈ 31.7 µM) |  | 
CCBr [BROMOETHANE] | 4 | 8 |  |  | 1020 µg/mL (≈ 9400 µM) | > 512 µg/mL | 2 µg/mL (≈ 18.4 µM) | 8 µg/mL | 128 µg/mL (≈ 1170 µM) |  | 
COc1cc(Cc2cnc(N)nc2N)cc(OC)c1OC [TRIMETHOPRIM] | 2 | 1 |  |  | 64 µg/mL (≈ 220 µM) | 64 µg/mL (≈ 220 µM) | 0.125 µg/mL (≈ 0.431 µM) | 0.2 µg/mL | 64 µg/mL (≈ 220 µM) |  | 
C[n+]1ccc(-c2cc[n+](C)cc2)cc1.[Cl-].[Cl-] [PARAQUAT DICHLORIDE] | 2 | 2 | < 2.5 µg/mL | < 2.5 µg/mL | 800 µg/mL | 800 µg/mL | 64 µg/mL | 128 µg/mL | 400 µg/mL |  | 
CCCCCCCCCCCCOS(=O)(=O)[O-].[Na+] [SODIUM LAURYL SULFATE] | 16 | >16 | < 5 µg/mL | < 5 µg/mL | > 256 µg/mL | 128 µg/mL | 50 µg/mL | 800 µg/mL | 16 µg/mL |  | 
CCn1cc(C(=O)O)c(=O)c2ccc(C)nc21 [NALIDIXIC ACID] | 1 | 2 |  |  | 256 µg/mL (≈ 1100 µM) | 256 µg/mL (≈ 1100 µM) | 1 µg/mL (≈ 4.31 µM) | 1 µg/mL | 128 µg/mL (≈ 551 µM) |  | 
CN(C)[C@@H]1C(O)=C(C(N)=O)C(=O)[C@@]2(O)C(O)=C3C(=O)c4c(O)cccc4[C@@](C)(O)[C@H]3C[C@@H]12 [TETRACYCLINE] | 2 | 1 |  |  | 64 µg/mL (≈ 144 µM) | 64 µg/mL (≈ 144 µM) | 0.5 µg/mL (≈ 1.13 µM) | 1 µg/mL | 64 µg/mL (≈ 144 µM) |  | 
CC[C@H]1OC(=O)[C@H](C)[C@@H](O[C@H]2C[C@@](C)(OC)[C@@H](O)[C@H](C)O2)[C@H](C)[C@@H](O[C@@H]2O[C@H](C)C[C@H](N(C)C)[C@H]2O)[C@](C)(O)C[C@@H](C)C(=O)[C@H](C)[C@@H](O)[C@]1(C)O [ERYTHROMYCIN] | 6 | 8 | 0.25 µg/mL | < 0.05 µg/mL | 64 µg/mL (≈ 87.2 µM) | 32 µg/mL (≈ 43.6 µM) | 4 µg/mL (≈ 5.45 µM) | 24 µg/mL | 8 µg/mL (≈ 10.9 µM) |  | 
COC(=O)c1ccccc1-c1c2ccc(=N)cc-2oc2cc(N)ccc12.Cl [RHODAMINE123] | 4 | 2 |  |  | 128 µg/mL | 128 µg/mL | 8 µg/mL | 32 µg/mL | 64 µg/mL |  | 
CO[C@@H]1[C@@H](OC(N)=O)[C@@H](O)[C@H](Oc2ccc3c(O)c(NC(=O)c4ccc(O)c(CC=C(C)C)c4)c(=O)oc3c2C)OC1(C)C [NOVOBIOCIN] | 5 | 3 | < 0.5 µg/mL | < 0.5 µg/mL | 120 µg/mL (≈ 196 µM) | 84 µg/mL (≈ 137 µM) | 4 µg/mL (≈ 6.53 µM) | 20 µg/mL | 40 µg/mL (≈ 65.3 µM) |  | 
C[C@@H](O)[C@H]1C(=O)N2C(C(=O)O)=C(SCCNC=N)C[C@H]12 |  |  |  |  |  |  |  |  |  | inactive | 
C[C@H](CCC(=O)O)[C@H]1CC[C@H]2[C@@H]3CC[C@@H]4C[C@H](O)CC[C@]4(C)[C@H]3C[C@H](O)[C@]12C [DEOXYCHOLIC ACID] | 25 | >16 | 5 µg/mL | < 0.25 µg/mL | > 2050 µg/mL | 512 µg/mL (≈ 1300 µM) | 125 µg/mL (≈ 318 µM) | 3120 µg/mL | 128 µg/mL (≈ 326 µM) |  | 
CC(C)(O/N=C(\C(=O)N[C@@H]1C(=O)N2C(C(=O)[O-])=C(C[n+]3ccccc3)CS[C@H]12)c1csc(N)n1)C(=O)O |  |  |  |  |  |  |  |  |  | inactive | 
